Legend:
Cytochrome P450 2C9 = Cytochrome P450 2C9 (Homo sapiens, UniProt P11712); assay: Inhibition of CYP2C9; format: ADME
[1] = Clearance in dog at 3 mg/kg, po; format: ADME, organism-based, Canis lupus familiaris; set-up: dose 3 mg/kg, route oral; conditions: in vivo
Hepatitis C virus [2] = assay: Antiviral activity against Hepatitis C virus 1a by replicon-based assay; format: functional, organism-based, Hepacivirus hominis; conditions: subtype 1a
[3] = Oral bioavailability in monkey at 3 mg/kg; format: ADME, organism-based, Macaca mulatta; conditions: rhesus monkey, in vivo
[4] = Cytotoxicity against human hepatoma cells assessed as inhibition of [14C]thymidine incorporation after 3 days by TopCount analysis; format: cell-based
Procedure, shortened: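 Replicon cells were seeded in scintillating microplates one day before treatment. Compound dilutions in triplicate were added with [methyl-14C]-thymidine (final 0.5 uCi/mL) and incubated 3 days. Incorporated label was counted by scintillation proximity. DNA CC50 is the concentration giving 50% inhibition of thymidine incorporation versus vehicle-treated cells.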

[5] = Drug uptake in rat liver at 10 mg/kg, po at 6 hrs; format: ADME, organism-based; set-up: dose 10 mg/kg, route oral; conditions: read-out: Drug uptake
Procedure, shortened: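 Rats were dosed orally at 10 mpk in 0.4% methylcellulose, n=2. Animals were sacrificed at 6 h, and liver was harvested and processed to measure compound concentration (liver C6 h).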

[6] = Clearance in monkey at 3 mg/kg, po; format: ADME, organism-based, Macaca mulatta; set-up: dose 3 mg/kg, route oral; conditions: rhesus monkey, in vivo
[7] = Half life in rat at 10 mg/kg, po; format: ADME, organism-based; set-up: dose 10 mg/kg, route oral; conditions: in vivo
[8] = AUC in monkey at 3 mg/kg, po; format: ADME, organism-based, Macaca mulatta; set-up: dose 3 mg/kg, route oral; conditions: rhesus monkey, plasma
Procedure, shortened: (§1)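 Oral dosing of the HCl salt at 3 mpk; plasma AUC reported in µM.h.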

[9] = AUC in dog at 3 mg/kg, po; format: ADME, organism-based, Canis lupus familiaris; set-up: dose 3 mg/kg, route oral; conditions: plasma; procedure, shortened: as §1
[10] = Clearance in rat at 10 mg/kg, po; format: ADME, organism-based; set-up: dose 10 mg/kg, route oral; conditions: in vivo
[11] = Half life in monkey at 3 mg/kg, po; format: ADME, organism-based, Macaca mulatta; set-up: dose 3 mg/kg, route oral; conditions: rhesus monkey, in vivo
Hepatitis C virus [12] = assay: Antiviral activity against Hepatitis C virus 2a by replicon-based assay; format: functional, organism-based, Hepacivirus hominis; conditions: genotype 2a
[13] = AUC (0 to 24 hrs) in rat at 10 mg/kg, po; format: ADME, organism-based; set-up: time < 24 hr, dose 10 mg/kg, route oral; conditions: plasma
Cytochrome P450 2D6 = Cytochrome P450 2D6 (Homo sapiens, UniProt P10635); assay: Inhibition of CYP2D6; format: ADME
Cytochrome P450 2D6, sequence (P10635 whole entry): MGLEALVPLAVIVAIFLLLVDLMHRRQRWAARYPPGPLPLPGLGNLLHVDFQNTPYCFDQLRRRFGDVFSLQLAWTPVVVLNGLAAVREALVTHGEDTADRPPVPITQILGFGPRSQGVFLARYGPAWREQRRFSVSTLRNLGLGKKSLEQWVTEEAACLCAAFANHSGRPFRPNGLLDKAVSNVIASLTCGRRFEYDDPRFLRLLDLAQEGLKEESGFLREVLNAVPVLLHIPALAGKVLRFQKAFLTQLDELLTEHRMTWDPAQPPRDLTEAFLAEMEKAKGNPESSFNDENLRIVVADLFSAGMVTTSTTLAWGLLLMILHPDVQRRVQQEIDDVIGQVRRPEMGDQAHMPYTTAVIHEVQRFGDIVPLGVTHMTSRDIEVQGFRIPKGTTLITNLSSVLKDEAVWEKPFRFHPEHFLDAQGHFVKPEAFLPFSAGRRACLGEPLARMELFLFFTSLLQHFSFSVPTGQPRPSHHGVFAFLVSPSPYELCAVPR

Hepatitis C virus [14] = assay: Antiviral activity against Hepatitis C virus 1b con1 infected in human hepatoma cells assessed as decrease in replicon RNA level after 3 days by RT-PCR analysis; format: functional, organism-based, Hepacivirus hominis; conditions: genotype 1b Con1, 72 h
Procedure, shortened: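 Con1 genotype 1b replicon cells were seeded at 5000 cells/well one day before treatment. Compound in DMSO was added (final 0.5% DMSO, 10% FBS) as 10 serial twofold dilutions in triplicate. Cells were harvested 3 days after dosing. Replicon RNA was quantified by real-time RT-PCR (Taqman), normalized to GAPDH RNA, and EC50 was calculated.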

[15] = Half life in dog at 3 mg/kg, po; format: ADME, organism-based, Canis lupus familiaris; set-up: dose 3 mg/kg, route oral; conditions: in vivo
[16] = Cytotoxicity against human hepatoma cells assessed as decrease in GADPH RNA level after 3 days by Rt-PCR analysis; format: cell-based
[17] = Oral bioavailability in rat at 10 mg/kg; format: ADME, organism-based; conditions: in vivo
[18] = Oral bioavailability in dog at 3 mg/kg; format: ADME, organism-based, Canis lupus familiaris; conditions: in vivo
Cytochrome P450 3A4 = Cytochrome P450 3A4 (Homo sapiens, UniProt P08684); assay: Inhibition of CYP3A4; format: ADME
Cytochrome P450 3A4, sequence (P08684 whole entry): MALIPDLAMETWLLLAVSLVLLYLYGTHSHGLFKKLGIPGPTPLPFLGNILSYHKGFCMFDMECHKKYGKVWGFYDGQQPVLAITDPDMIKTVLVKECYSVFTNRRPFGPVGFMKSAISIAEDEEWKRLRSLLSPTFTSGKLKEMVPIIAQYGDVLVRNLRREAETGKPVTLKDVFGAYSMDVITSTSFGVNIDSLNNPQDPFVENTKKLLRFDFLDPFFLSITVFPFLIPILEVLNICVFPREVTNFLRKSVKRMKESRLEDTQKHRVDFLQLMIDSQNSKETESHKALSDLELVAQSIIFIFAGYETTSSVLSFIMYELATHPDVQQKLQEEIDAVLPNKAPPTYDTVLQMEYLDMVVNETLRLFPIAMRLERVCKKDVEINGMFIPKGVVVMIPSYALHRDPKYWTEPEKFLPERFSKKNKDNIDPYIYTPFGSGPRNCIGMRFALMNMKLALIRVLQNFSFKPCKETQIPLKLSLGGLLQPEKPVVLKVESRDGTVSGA

[19] = Cytotoxicity against human hepatoma cells after 3 days by MTS assay; format: cell-based
Procedure, shortened: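 MTS cell proliferation assay on replicon cells handled as in the replicon activity assay (seeded one day before, 0.5% DMSO, 10% FBS, serial dilutions), read 3 days after dosing. CC50 is the concentration giving 50% inhibition relative to vehicle-treated cells.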

Cytochrome P450 2C9, sequence (P11712 whole entry): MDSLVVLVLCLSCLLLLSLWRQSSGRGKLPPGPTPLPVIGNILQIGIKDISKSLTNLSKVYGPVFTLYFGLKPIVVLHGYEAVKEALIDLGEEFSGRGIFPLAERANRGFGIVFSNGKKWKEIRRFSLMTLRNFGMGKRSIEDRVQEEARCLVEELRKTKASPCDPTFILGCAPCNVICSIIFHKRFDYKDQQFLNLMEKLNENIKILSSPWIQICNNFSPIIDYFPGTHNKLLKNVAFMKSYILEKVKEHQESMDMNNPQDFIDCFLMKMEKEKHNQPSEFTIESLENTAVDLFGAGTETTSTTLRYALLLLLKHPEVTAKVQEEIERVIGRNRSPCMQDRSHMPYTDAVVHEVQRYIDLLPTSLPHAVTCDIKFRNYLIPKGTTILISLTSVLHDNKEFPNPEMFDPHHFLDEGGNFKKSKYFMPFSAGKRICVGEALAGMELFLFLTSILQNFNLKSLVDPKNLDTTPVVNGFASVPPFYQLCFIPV

| INH (Cytochrome P450 2C9) [µM] | CL/F [1] [mL/min/kg] | EC50 (Hepatitis C virus [2]) [nM] | bioavailability [3] [%] | concentration at 6 h [5] [ng/g] | CL/F [6] [mL/min/kg] | half-life [7] [min] | AUC [8] [µM·h] | AUC [9] [µM·h] | CL/F [10] [mL/min/kg] | half-life [11] [min] | EC50 (Hepatitis C virus [12]) [nM] | AUC(0-t) at 24 h [13] [µM·h] | INH (Cytochrome P450 2D6) [µM] | EC50 (Hepatitis C virus [14]) [nM] | half-life [15] [min] | bioavailability [17] [%] | bioavailability [18] [%] | SMILES | CC50 at 72 h [4] [µM] | CC50 at 72 h [16] [µM] | also measured |
| --- | --- | --- | --- | --- | --- | --- | --- | --- | --- | --- | --- | --- | --- | --- | --- | --- | --- | --- | --- | --- | --- |
| > 20 | 4.2 | 400 | 12 | 11000 | 7.2 | 300 | 1.3 | 5.1 | 11 | 264 | 180 | 5.2 | > 20 | 60 | 312 | 18 | 32 | Cc1nc(N[C@H](C)c2ccc(OC(F)(F)F)cc2)nc(N[C@@H]2C[C@H](CO)[C@@H](O)[C@H]2O)c1-c1nc2c(C3CC3)nccc2s1.Cl | > 25 | 25 | INH (Cytochrome P450 3A4): > 20 µM; CC50 at 72 h [19]: > 25 µM |
| > 20 | 9.8 | 70 | 7 | 2820 | 20 | 150 | 0.3 | 2.9 | 40 | 198 | 80 | 1.1 | > 20 | 16 | 252 | 15 | 31 | Cc1nc(N[C@H](C)c2ccc(OC(F)(F)F)cc2)nc(N[C@@H]2C[C@H](CO)[C@@H](O)[C@H]2O)c1-c1nc2c(C)nccc2s1.Cl | > 25 | 25 | INH (Cytochrome P450 3A4): > 20 µM; CC50 at 72 h [19]: > 25 µM |
